Assay results as given in ChEMBL document CHEMBL4261600 (Eur J Med Chem, 2018).

Assays:
[1] = Half life in beagle dog at 10 mg/kg, po by LC-MS/MS analysis; format: ADME, organism-based, Canis lupus familiaris; details: in vivo
[2] = tested on: Tyrosine-protein kinase ABL1 (Homo sapiens), P00519 [Q252H]; test: Binding affinity to human non-phosphorylated ABL1 Q252H mutant (S229 to K512 residues) expressed in mammalian expression system assessed as remaining unbound target protein level at 1000 nM by Kinomescan method relative to control
In short: (§1)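 KINOMEscan competition-binding profiling across the panel of 468 kinases and mutants, with inhibitor tested at 1 μM. Binding is expressed as percent of control, with DMSO as the reference control.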

[3] = biological target: Ankyrin repeat and protein kinase domain-containing protein 1 (Homo sapiens) (UniProt Q8NFD2); test: Binding affinity to wild-type human partial length ANKK1 (M1 to A305 residues) expressed in mammalian expression system assessed as remaining unbound target protein level at 1000 nM by Kinomescan method relative to control
In short: (§2)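 Profiled in a KINOMEscan binding panel with the inhibitor at a single concentration of 1 μM. Binding to each kinase was read out as percent of control, relative to a DMSO control. Strong binders were defined as those with a percent control value below 1.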

[4] = biological target: Tyrosine-protein kinase BTK (Homo sapiens) (UniProt Q06187); test: Binding affinity to wild-type human full length BTK (M1 to S659 residues) expressed in mammalian expression system assessed as remaining unbound target protein level at 1000 nM by Kinomescan method relative to control
In short: (§3)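 Single-point competition binding screen across a panel of 468 kinases and mutants, with the inhibitor at 1 μM. Binding is read out as percent of a DMSO control, and targets below 1 percent control were classed as strong binders.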

[5] = tested on: Epidermal growth factor receptor (Homo sapiens), P00533 [T790M]; test: Binding affinity to human partial length EGFR T790M mutant (R669 to G1022 residues) expressed in mammalian expression system assessed as remaining unbound target protein level at 1000 nM by Kinomescan method relative to control; in short: as §1
[6] = biological target: Ephrin type-A receptor 1 (Homo sapiens) (UniProt P21709); test: Binding affinity to wild-type human partial length EPHA1 (V588 to I913 residues) expressed in bacterial expression system assessed as remaining unbound target protein level at 1000 nM by Kinomescan method relative to control
In short: (§4)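 KINOMEscan binding panel of 468 kinases/mutants. Inhibitor was tested at a single concentration of 1 μM. Binding is reported as percent of control, defined relative to a DMSO control.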

[7] = biological target: Ephrin type-A receptor 3 (Homo sapiens) (UniProt P29320); test: Binding affinity to wild-type human partial length EPHA3 (D604 to K889 residues) expressed in bacterial expression system assessed as remaining unbound target protein level at 1000 nM by Kinomescan method relative to control; in short: as §4
[8] = biological target: Ephrin type-A receptor 4 (Homo sapiens) (UniProt P54764); test: Binding affinity to wild-type human partial length EPHA4 (T601 to R897 residues) expressed in bacterial expression system assessed as remaining unbound target protein level at 1000 nM by Kinomescan method relative to control
[9] = biological target: Ephrin type-B receptor 4 (Homo sapiens) (UniProt P54760); test: Binding affinity to wild-type human partial length EPHB4 (H585 to G892 residues) expressed in bacterial expression system assessed as remaining unbound target protein level at 1000 nM by Kinomescan method relative to control; in short: as §4
[10] = biological target: Glycogen synthase kinase-3 alpha (Homo sapiens) (UniProt P49840); test: Binding affinity to wild-type human full length GSK3A (M1 to S483 residues) expressed in bacterial expression system assessed as remaining unbound target protein level at 1000 nM by Kinomescan method relative to control
In short: (§5)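 KINOMEscan competition binding profile across a panel of 468 kinases and mutants, with the inhibitor tested at a single concentration of 1 μM. Binding is reported as percent of control, meaning signal relative to a DMSO control.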

[11] = biological target: Inhibitor of nuclear factor kappa-B kinase subunit alpha (Homo sapiens) (UniProt O15111); test: Binding affinity to wild-type human full length IKK-alpha (M1 to E745 residues) expressed in mammalian expression system assessed as remaining unbound target protein level at 1000 nM by Kinomescan method relative to control; in short: as §3
[12] = biological target: Mitogen-activated protein kinase kinase kinase 15 (Homo sapiens) (UniProt Q6ZN16); test: Binding affinity to wild-type human partial length MAP3K15 (T625 to L932 residues) expressed in mammalian expression system assessed as remaining unbound target protein level at 1000 nM by Kinomescan method relative to control
[13] = biological target: Cyclin-dependent kinase 15 (Homo sapiens) (UniProt Q96Q40); test: Binding affinity to wild-type human full length PFTAIRE2 (M1 to W384 residues) expressed in bacterial expression system assessed as remaining unbound target protein level at 1000 nM by Kinomescan method relative to control; in short: as §5
[14] = biological target: Ribosomal protein S6 kinase alpha-1 (Homo sapiens) (UniProt Q15418); test: Binding affinity to wild-type human partial length C-termianl RSK1 kinase domain 2 (P360 to L681 residues) expressed in bacterial expression system assessed as remaining unbound target protein level at 1000 nM by Kinomescan method relative to control; in short: as §2
[15] = biological target: Ribosomal protein S6 kinase alpha-3 (Homo sapiens) (UniProt P51812); test: Binding affinity to wild-type human partial length C-terminal RSK2 kinase domain 2 (V402 to S715 residues) expressed in mammalian expression system assessed as remaining unbound target protein level at 1000 nM by Kinomescan method relative to control; in short: as §2
[16] = biological target: Serine/threonine-protein kinase SIK2 (Homo sapiens) (UniProt Q9H0K1); test: Binding affinity to wild-type human full length SIK2 (M1 to N926 residues) expressed in bacterial expression system assessed as remaining unbound target protein level at 1000 nM by Kinomescan method relative to control; in short: as §2
[17] = biological target: TGF-beta receptor type-1 (Homo sapiens) (UniProt P36897); test: Binding affinity to wild-type human partial length TGFBR1 (D179 to M503 residues) expressed in bacterial expression system assessed as remaining unbound target protein level at 1000 nM by Kinomescan method relative to control
[18] = biological target: Serine/threonine-protein kinase WNK1 (Homo sapiens) (UniProt Q9H4A3); test: Binding affinity to wild-type human partial length WNK1 (Q194 to A490 residues) expressed in mammalian expression system assessed as remaining unbound target protein level at 1000 nM by Kinomescan method relative to control
[19] = biological target: Serine/threonine-protein kinase WNK4 (Homo sapiens) (UniProt Q96J92); test: Binding affinity to wild-type human partial length WNK4 (A31 to D461 residues) expressed in mammalian expression system assessed as remaining unbound target protein level at 1000 nM by Kinomescan method relative to control
[20] = biological target: Mitogen-activated protein kinase kinase kinase 20 (Homo sapiens) (UniProt Q9NYL2); test: Binding affinity to wild-type human partial length ZAK (M1 to L331 residues) expressed in bacterial expression system assessed as remaining unbound target protein level at 1000 nM by Kinomescan method relative to control
Chain of Mitogen-activated protein kinase kinase kinase 20 (Homo sapiens) (Q9NYL2 2-800 limits assumed): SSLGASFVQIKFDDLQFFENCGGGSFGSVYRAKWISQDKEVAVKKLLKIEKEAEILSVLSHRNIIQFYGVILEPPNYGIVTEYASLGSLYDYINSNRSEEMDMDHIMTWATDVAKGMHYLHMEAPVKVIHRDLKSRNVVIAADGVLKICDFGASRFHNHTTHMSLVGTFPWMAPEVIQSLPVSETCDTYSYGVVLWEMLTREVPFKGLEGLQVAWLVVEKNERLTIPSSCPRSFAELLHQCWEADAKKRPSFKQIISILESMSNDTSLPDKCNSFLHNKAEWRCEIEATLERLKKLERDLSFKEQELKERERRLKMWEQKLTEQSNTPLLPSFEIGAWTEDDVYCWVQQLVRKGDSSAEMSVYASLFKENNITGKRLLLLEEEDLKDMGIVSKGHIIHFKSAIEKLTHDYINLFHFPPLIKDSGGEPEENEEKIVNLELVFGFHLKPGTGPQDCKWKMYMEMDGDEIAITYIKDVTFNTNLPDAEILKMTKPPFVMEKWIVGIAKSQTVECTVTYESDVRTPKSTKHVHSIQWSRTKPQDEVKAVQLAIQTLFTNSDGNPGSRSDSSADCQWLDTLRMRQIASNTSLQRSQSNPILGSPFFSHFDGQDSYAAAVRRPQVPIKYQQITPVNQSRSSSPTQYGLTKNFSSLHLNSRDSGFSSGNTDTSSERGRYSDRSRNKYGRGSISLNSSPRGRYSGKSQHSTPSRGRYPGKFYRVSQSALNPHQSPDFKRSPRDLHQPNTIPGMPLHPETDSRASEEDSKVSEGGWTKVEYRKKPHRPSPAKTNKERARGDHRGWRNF

Chain of TGF-beta receptor type-1 (Homo sapiens) (P36897 whole entry, the tested form may be a part): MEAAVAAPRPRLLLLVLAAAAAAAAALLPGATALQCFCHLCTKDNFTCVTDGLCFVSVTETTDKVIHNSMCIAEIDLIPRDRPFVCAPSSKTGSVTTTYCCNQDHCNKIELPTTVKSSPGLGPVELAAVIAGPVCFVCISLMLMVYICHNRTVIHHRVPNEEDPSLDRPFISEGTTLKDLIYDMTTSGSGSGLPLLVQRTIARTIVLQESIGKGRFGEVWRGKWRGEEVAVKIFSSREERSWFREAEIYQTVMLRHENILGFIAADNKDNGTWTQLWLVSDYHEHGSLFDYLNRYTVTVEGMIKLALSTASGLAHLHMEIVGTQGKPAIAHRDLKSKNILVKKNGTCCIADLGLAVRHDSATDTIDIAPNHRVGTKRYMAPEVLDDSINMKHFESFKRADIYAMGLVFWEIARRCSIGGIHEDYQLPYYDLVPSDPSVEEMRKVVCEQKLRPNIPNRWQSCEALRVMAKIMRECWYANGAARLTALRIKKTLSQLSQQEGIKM
Chain of Ribosomal protein S6 kinase alpha-1 (Homo sapiens) (Q15418 whole entry, the tested form may be a part): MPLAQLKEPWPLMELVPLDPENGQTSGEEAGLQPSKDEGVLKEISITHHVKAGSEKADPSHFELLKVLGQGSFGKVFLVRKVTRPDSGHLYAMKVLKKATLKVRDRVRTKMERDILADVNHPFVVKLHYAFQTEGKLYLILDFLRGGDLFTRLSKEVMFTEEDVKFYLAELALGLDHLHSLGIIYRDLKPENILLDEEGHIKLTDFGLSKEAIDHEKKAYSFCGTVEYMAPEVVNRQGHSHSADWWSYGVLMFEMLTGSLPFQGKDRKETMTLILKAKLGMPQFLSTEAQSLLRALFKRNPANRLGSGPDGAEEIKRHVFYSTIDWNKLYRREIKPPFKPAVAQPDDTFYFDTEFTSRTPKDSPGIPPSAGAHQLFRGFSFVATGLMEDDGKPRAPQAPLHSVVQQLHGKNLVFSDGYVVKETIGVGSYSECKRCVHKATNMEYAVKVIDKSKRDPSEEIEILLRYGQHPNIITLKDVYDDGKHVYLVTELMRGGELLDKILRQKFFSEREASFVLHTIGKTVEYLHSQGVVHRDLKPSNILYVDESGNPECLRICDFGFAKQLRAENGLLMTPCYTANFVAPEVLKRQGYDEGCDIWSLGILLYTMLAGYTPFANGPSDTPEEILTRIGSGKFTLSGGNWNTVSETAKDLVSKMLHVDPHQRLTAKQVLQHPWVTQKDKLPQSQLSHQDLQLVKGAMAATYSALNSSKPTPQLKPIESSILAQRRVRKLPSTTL
Chain of Serine/threonine-protein kinase SIK2 (Homo sapiens) (Q9H0K1 whole entry, looked up, the tested form may be a part): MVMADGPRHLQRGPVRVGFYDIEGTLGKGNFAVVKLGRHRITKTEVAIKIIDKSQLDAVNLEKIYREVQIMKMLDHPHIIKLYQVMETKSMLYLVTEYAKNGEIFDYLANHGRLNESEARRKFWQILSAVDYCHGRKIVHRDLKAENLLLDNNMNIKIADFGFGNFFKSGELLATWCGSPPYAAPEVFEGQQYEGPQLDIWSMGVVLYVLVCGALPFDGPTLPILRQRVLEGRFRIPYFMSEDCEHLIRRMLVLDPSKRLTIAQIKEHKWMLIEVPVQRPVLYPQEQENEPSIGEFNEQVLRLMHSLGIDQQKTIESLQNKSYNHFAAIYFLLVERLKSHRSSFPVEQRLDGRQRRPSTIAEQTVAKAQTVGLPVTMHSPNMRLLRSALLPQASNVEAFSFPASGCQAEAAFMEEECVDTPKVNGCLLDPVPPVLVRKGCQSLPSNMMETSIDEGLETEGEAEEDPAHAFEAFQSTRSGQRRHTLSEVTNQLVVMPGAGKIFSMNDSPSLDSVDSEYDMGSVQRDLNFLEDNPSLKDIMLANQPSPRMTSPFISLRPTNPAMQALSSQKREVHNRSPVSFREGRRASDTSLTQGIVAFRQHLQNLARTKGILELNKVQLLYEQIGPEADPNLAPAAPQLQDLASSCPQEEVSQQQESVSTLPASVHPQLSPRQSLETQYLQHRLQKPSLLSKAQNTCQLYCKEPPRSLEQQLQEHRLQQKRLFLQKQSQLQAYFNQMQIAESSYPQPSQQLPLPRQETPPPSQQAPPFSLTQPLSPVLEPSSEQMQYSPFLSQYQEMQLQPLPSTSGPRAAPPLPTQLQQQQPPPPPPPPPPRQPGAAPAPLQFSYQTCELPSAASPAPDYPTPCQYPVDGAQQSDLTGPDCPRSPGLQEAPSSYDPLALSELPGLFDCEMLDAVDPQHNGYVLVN
Chain of Tyrosine-protein kinase BTK (Homo sapiens) (Q06187 whole entry, the tested form may be a part): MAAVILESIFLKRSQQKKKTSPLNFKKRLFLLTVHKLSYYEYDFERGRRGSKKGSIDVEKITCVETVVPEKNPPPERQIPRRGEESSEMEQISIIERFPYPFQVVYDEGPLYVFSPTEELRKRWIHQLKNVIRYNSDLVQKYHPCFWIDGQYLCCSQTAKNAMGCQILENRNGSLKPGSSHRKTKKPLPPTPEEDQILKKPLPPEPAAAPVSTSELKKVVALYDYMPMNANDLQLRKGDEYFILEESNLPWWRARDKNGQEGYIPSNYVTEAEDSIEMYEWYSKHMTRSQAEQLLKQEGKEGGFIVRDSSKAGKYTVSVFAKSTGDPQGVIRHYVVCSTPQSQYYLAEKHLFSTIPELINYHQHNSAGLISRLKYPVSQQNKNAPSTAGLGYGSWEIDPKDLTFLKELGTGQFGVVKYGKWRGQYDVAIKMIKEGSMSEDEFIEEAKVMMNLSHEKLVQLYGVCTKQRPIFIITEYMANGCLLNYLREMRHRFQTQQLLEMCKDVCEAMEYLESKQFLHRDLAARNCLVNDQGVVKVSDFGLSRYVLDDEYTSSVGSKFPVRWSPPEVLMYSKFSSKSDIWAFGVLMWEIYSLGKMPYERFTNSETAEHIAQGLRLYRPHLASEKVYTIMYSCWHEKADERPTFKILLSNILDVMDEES
Chain of Inhibitor of nuclear factor kappa-B kinase subunit alpha (Homo sapiens) (O15111 whole entry, the tested form may be a part): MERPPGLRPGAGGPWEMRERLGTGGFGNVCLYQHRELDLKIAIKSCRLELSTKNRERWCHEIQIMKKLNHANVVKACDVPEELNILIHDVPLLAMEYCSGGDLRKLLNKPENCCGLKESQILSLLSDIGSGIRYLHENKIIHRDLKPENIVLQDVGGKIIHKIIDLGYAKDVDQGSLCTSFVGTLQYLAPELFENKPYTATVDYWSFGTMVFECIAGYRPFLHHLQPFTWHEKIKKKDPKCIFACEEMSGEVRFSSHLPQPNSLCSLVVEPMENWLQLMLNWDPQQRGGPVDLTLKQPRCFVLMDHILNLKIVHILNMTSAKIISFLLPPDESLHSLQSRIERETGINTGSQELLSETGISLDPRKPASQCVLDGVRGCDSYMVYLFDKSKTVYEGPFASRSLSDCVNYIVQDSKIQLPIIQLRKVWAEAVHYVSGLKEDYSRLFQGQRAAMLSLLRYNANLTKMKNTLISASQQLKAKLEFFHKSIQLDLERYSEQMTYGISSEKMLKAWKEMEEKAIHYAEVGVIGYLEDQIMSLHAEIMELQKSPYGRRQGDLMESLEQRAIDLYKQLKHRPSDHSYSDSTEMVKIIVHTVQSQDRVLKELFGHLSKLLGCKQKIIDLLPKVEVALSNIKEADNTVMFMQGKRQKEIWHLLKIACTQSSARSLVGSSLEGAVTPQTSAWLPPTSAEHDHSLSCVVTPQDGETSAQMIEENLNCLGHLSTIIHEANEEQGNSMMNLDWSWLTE
Chain of Glycogen synthase kinase-3 alpha (Homo sapiens) (P49840 2-483 limits assumed): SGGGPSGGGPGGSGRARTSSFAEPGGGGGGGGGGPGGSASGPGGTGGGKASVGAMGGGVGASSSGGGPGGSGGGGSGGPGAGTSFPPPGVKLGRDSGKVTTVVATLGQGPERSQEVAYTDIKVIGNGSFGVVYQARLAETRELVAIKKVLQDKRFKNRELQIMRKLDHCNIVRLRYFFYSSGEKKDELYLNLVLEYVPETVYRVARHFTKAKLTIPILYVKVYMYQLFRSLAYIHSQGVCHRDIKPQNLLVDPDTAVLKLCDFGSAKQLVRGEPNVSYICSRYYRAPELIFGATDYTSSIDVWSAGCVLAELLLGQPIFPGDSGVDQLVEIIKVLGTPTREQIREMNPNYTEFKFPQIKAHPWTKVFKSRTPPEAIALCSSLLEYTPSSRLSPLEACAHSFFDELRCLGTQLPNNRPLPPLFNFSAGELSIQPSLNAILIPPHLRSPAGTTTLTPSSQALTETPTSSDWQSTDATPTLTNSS

`COCCN[C@H]1CC[C@H](Nc2cc(-c3csc(NCC4(C#N)CCOCC4)n3)c(Cl)cn2)CC1` gave a half-life [1] of 20.4 h, an Activity [2] of 97% and an Activity [3] of 100%. For the same compound, the Activity [4] was 100%, the Activity [5] was 100% and the Activity [6] was 39%. The Activity [7] was 94%, the Activity [8] was 96% and the Activity [9] was 86%. It also gave an Activity [10] of 68%, an Activity [11] of 89% and an Activity [12] of 84%. The Activity [13] was 66%, the Activity [14] was 100% and the Activity [15] was 98%. It also gave an Activity [16] of 100%, an Activity [17] of 98% and an Activity [18] of 100%. For the same compound, the Activity [19] was 100% and the Activity [20] was 96%.
